Experimental data taken from ChEMBL document CHEMBL1137400, “Dopamine/serotonin receptor ligands. 13: Homologization of a benzindoloazecine-type dopamine receptor antagonist modulates the affinities for dopamine D(1)-D(5) receptors” (J Med Chem, 2006).
Calls of active or inactive are those of the source. No cut-off for these calls is given here.

Tests used:
D(2) dopamine receptor [1] = target: T1, D(2) dopamine receptor (Homo sapiens, UniProt P14416); assay: Displacement of [3H]spiperone from human D2L dopamine receptor expressed in CHO cells; format: cell-based
Procedure, shortened: (§1)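 Human D2L or D3 receptors stably expressed in CHO cells; [3H]spiperone displacement in 96-well format. Incubation 90 min at 27 °C, ended by rapid filtration. IC50 was converted to Ki by Cheng-Prusoff. At least two independent experiments, each run in triplicate.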

D(1A) dopamine receptor [2] = target: T2, D(1A) dopamine receptor (Homo sapiens, UniProt P21728); assay: Displacement of [3H]SCH 23390 from human D1 dopamine receptor expressed in HEK293 cells; format: cell-based
Procedure, shortened: (§2)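 Human cloned receptors stably expressed: D1 in HEK293 cells with [3H]SCH 23390, and D4.4 in CHO cells with [3H]spiperone. Radioligand displacement was run in 96-well format, incubated 90 min at 27 °C and stopped by rapid filtration. At least two independent experiments, each in triplicate. Ki was calculated from IC50 by Cheng–Prusoff. "No activity" means under 70% displacement at 10^-5 M.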

[3] = target: T3, D(4) dopamine receptor (Homo sapiens) (UniProt P21917); assay: (§3) Displacement of [3H]spiperone from human D4 dopamine receptor expressed in CHO cells; format: cell-based; procedure, shortened: as §2
T3 sequence (whole entry): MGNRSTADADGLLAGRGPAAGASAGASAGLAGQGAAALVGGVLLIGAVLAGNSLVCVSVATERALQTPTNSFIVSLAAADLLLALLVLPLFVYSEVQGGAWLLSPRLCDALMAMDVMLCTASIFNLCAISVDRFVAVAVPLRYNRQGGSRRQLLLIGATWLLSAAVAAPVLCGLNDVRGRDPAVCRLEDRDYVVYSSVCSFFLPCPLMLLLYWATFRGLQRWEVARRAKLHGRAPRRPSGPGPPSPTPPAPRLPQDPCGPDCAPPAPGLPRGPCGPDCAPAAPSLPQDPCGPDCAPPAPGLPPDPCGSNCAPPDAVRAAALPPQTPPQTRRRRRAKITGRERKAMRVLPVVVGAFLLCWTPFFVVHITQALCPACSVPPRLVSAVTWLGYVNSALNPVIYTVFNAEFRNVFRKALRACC

D(1B) dopamine receptor [4] = target: T4, D(1B) dopamine receptor (Homo sapiens, UniProt P21918); assay: Displacement of [3H]SCH 23390 from human D5 dopamine receptor expressed in HEK293 cells; format: cell-based
Procedure, shortened: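 Radioligand binding with [3H]SCH 23390 on human D5 stably expressed in HEK293 cells, in 96-well format. Incubation 90 min at 27 °C, stopped by rapid filtration. Ki was calculated from IC50 by Cheng-Prusoff. At least two independent experiments, each in triplicate.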

D(1A) dopamine receptor [5] = target: T2, D(1A) dopamine receptor; assay: Activity at human D1 dopamine receptor expressed in HEK293 cells by calcium fluorescence assay; format: functional, cell-based
Procedure, shortened: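 Human D1 stably expressed in HEK293 cells. Intracellular Ca2+ was read by fluorescence. Compounds were first checked for any Ca2+ rise on their own, then tested for concentration-dependent suppression of the signal induced by the agonist SKF 38393. Ki was taken from the sigmoidal inhibition curve. Means of three experiments of six values each (±SEM), or of two experiments.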

D(3) dopamine receptor = D(3) dopamine receptor (Homo sapiens, UniProt P35462); assay: Displacement of [3H]spiperone from human D3 receptor expressed in CHO cells; format: cell-based; procedure, shortened: as §1
D(2) dopamine receptor [6] = target: T1, D(2) dopamine receptor; assay: Activity at human D2L dopamine receptor expressed in HEK293 cells by calcium fluorescence assay; format: functional, cell-based
D(1B) dopamine receptor [7] = target: T4, D(1B) dopamine receptor; assay: Activity at human D5 dopamine receptor expressed in HEK293 cells by calcium fluorescence assay; format: functional, cell-based
D(4) dopamine receptor = target: T5, D(4) dopamine receptor (Homo sapiens, UniProt P21917); assay: as §3; format: cell-based; procedure, shortened: as §2
T5 sequence (P21917 whole entry): T3 sequence (whole entry)

T4 sequence (P21918 whole entry): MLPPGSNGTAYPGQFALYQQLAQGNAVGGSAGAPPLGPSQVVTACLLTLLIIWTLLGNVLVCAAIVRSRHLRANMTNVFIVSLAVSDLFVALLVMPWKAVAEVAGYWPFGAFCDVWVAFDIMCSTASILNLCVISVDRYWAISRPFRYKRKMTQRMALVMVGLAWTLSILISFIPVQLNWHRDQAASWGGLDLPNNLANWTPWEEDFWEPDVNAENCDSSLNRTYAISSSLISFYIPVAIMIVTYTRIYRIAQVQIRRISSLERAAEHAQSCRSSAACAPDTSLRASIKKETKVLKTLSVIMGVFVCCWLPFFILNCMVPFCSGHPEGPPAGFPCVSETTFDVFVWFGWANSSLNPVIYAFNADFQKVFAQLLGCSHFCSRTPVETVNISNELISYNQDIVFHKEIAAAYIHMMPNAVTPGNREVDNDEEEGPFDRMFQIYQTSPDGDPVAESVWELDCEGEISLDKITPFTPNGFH
T2 sequence (P21728 whole entry): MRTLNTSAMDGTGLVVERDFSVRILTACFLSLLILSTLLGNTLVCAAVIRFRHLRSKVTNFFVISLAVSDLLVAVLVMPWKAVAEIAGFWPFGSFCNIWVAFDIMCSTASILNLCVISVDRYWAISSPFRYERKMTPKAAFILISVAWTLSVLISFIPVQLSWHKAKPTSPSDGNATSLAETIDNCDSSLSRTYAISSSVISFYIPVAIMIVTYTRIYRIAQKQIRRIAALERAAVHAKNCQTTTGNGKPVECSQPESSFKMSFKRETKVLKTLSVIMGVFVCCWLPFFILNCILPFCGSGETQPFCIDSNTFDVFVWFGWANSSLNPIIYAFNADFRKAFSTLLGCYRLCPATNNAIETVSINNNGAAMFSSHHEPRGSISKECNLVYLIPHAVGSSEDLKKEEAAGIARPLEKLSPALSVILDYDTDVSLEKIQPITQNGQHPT
D(3) dopamine receptor, sequence (P35462 whole entry): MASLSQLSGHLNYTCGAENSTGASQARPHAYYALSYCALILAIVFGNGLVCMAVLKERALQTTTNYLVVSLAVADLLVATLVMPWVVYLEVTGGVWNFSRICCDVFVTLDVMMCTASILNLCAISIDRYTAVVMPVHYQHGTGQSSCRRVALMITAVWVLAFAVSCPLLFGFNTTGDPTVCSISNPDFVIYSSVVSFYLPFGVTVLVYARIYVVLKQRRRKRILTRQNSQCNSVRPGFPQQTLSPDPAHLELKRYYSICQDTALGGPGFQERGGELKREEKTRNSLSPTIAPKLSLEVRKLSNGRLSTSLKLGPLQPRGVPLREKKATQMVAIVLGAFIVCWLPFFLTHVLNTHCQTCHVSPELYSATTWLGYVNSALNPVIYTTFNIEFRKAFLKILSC
T1 sequence (P14416 whole entry): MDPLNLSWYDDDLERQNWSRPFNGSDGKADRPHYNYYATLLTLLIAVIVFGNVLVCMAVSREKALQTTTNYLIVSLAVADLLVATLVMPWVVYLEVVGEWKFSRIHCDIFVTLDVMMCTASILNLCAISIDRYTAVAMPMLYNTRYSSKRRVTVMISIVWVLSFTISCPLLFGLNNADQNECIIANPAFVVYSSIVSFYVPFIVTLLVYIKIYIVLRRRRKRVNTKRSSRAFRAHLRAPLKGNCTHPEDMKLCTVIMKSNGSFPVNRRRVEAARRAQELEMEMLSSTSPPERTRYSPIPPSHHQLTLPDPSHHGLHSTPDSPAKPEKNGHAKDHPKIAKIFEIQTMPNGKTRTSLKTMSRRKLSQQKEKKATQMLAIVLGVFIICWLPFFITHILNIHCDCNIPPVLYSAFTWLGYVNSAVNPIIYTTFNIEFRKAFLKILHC

Compound	Activity (D(2) dopamine receptor [1])	Activity (D(1A) dopamine receptor [2])	Activity [3]	Activity (D(1B) dopamine receptor [4])	Activity (D(1A) dopamine receptor [5])	Activity (D(3) dopamine receptor)	Activity (D(2) dopamine receptor [6])	Activity (D(1B) dopamine receptor [7])	Ki (D(4) dopamine receptor)	Ki (D(3) dopamine receptor)	Ki (D(2) dopamine receptor [1])	Ki (D(1A) dopamine receptor [2])	Ki (D(1B) dopamine receptor [4])	Ki (D(1A) dopamine receptor [5])	Ki (D(2) dopamine receptor [6])	Ki (D(1B) dopamine receptor [7])
c1ccc2c(c1)CCN1CCCc3c([nH]c4ccccc34)C21 (centres undefined)	inactive	inactive	inactive	inactive	inactive	inactive	inactive	inactive								
CN1CCc2ccccc2Cc2[nH]c3ccccc3c2CC1									108 nM	25.9 nM						
c1ccc2c(c1)CCCN1CCc3c([nH]c4ccccc34)C21 (centres undefined)	inactive	inactive	inactive	inactive	inactive	inactive	inactive	inactive								
CN1CCCc2ccccc2Cc2[nH]c3ccccc3c2CC1									98.4 nM	278 nM	14.5 nM	2.2 nM	0.61 nM	2.8 nM	1.5 nM	2.8 nM
CN1CCCc2c([nH]c3ccccc23)Cc2ccccc2CC1									184 nM	521 nM	143 nM	163 nM	92 nM	304 nM	38 nM	71.6 nM
